Results taken from ChEMBL document CHEMBL3351764, “Design, synthesis and biological activity of flavonoid derivatives as selective agonists for neuromedin U 2 receptor” (Bioorg Med Chem, 2014).
Calls of active or inactive are those of the source. The calls are words filed in the database; no cut-off is given here.

How the values were obtained:
Neuromedin-U receptor 2 = Neuromedin-U receptor 2 (Homo sapiens, UniProt Q9GZQ4); assay: Agonist activity at human NMU2R transfected in HEK293 cells after 7 hrs by luciferase reporter gene assay; type: cell-based; conditions: hek293
Sequence of Neuromedin-U receptor 2 (Q9GZQ4 whole entry): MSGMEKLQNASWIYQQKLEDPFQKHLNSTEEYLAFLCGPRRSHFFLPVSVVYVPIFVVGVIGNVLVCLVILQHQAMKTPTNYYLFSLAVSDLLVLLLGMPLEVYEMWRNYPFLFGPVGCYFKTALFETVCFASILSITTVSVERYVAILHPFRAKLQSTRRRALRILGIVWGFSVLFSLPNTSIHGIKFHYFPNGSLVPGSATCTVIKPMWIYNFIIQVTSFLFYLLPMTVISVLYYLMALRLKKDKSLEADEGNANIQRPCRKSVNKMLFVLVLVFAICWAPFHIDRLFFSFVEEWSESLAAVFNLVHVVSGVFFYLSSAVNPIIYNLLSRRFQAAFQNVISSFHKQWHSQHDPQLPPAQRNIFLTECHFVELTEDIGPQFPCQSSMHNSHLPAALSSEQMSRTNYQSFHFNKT
Outline: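 HEK-293 cells were stably co-transfected with a reporter gene construct and human NMU2R cDNA in pcDNA3.1(+), maintained under G418 selection at 37 °C in 5% CO2, then seeded and incubated overnight. Compounds were added at various concentrations for 7 h at 37 °C, followed by Bright-Glo luciferase read-out. Forskolin and NMU served as positive controls. EC50 was fitted by four-parameter logistic regression; means ± SEM of three independent experiments.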

[1] = target: Melanocyte-stimulating hormone receptor (Homo sapiens) (UniProt Q01726); assay: Agonist activity at human MC1 receptor at 100 uM to 5 mM
Sequence of Melanocyte-stimulating hormone receptor (Homo sapiens) (Q01726 whole entry, looked up): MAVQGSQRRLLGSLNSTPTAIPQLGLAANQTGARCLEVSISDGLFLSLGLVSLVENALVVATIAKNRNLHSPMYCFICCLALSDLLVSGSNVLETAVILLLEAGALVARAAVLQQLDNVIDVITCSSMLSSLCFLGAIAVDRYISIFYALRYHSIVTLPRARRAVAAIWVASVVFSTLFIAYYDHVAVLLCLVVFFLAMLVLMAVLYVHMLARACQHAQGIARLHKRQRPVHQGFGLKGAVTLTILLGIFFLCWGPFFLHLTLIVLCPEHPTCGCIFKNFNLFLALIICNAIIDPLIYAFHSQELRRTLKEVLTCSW

[2] = target: Adrenocorticotropic hormone receptor (Homo sapiens) (UniProt Q01718); assay: Agonist activity at human MC2 receptor at 100 uM to 5 mM
Sequence of Adrenocorticotropic hormone receptor (Homo sapiens) (Q01718 whole entry): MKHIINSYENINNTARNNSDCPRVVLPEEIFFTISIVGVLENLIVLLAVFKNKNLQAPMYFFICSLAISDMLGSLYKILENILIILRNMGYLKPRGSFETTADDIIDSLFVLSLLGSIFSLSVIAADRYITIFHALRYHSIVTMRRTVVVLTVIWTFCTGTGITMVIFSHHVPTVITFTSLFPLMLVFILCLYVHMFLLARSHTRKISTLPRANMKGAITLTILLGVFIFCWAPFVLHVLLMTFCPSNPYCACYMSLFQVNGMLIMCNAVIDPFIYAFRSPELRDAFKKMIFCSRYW

[3] = target: Melanocortin receptor 3 (Homo sapiens) (UniProt P41968); assay: Agonist activity at human MC3 receptor at 100 uM to 5 mM
Sequence of Melanocortin receptor 3 (Homo sapiens) (P41968 whole entry): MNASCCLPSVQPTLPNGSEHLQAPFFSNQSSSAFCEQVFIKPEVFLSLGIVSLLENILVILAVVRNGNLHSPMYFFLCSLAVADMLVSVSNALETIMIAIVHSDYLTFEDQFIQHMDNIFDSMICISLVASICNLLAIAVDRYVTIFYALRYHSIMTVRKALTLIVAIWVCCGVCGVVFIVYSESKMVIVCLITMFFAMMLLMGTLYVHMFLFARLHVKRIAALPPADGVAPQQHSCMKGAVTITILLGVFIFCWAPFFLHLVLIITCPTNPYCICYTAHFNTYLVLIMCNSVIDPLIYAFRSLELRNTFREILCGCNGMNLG

[4] = target: Melanocortin receptor 4 (Homo sapiens) (UniProt P32245); assay: Agonist activity at human MC4 receptor at 100 uM to 5 mM
Sequence of Melanocortin receptor 4 (Homo sapiens) (P32245 whole entry): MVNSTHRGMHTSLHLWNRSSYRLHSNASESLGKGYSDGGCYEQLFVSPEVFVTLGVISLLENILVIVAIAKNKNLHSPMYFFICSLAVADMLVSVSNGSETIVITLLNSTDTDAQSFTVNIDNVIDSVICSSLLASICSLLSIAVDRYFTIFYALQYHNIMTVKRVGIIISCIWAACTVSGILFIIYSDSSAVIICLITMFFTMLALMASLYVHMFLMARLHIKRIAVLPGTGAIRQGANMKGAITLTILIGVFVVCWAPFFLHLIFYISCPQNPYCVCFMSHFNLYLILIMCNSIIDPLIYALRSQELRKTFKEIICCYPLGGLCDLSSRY

[5] = target: Melanocyte-stimulating hormone receptor (Mus musculus) (UniProt Q01727); assay: Agonist activity at mouse MC1 receptor at 100 uM to 5 mM
Sequence of Melanocyte-stimulating hormone receptor (Mus musculus) (Q01727 whole entry, looked up): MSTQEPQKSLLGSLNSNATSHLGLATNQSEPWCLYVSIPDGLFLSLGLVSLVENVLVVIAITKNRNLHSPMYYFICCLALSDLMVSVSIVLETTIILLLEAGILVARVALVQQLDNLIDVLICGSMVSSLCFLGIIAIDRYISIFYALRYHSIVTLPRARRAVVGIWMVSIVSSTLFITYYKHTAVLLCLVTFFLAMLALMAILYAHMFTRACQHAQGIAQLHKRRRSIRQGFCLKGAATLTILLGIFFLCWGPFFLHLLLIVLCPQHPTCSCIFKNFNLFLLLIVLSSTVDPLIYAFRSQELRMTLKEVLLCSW

[6] = target: Adrenocorticotropic hormone receptor (Mus musculus) (UniProt Q64326); assay: Agonist activity at mouse MC2 receptor at 100 uM to 5 mM
Sequence of Adrenocorticotropic hormone receptor (Mus musculus) (Q64326 whole entry): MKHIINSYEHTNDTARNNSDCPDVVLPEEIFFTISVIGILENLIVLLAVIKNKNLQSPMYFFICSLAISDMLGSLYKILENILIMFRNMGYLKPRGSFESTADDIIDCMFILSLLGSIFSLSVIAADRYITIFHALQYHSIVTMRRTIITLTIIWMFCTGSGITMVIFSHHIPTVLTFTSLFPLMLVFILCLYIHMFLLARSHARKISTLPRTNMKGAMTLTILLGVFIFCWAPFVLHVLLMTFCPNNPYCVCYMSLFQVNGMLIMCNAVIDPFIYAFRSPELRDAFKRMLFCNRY

[7] = target: Melanocortin receptor 3 (Mus musculus) (UniProt P33033); assay: Agonist activity at mouse MC3 receptor at 100 uM to 5 mM
Sequence of Melanocortin receptor 3 (Mus musculus) (P33033 whole entry): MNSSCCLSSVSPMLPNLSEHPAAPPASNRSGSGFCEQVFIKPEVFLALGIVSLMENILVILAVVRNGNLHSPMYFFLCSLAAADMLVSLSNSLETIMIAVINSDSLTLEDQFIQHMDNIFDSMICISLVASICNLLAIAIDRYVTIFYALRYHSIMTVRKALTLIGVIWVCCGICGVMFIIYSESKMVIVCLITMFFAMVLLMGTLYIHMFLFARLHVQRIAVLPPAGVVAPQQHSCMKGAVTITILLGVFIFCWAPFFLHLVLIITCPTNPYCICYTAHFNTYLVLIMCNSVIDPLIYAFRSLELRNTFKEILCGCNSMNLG

[8] = target: Melanocortin receptor 4 (Mus musculus) (UniProt P56450); assay: Agonist activity at mouse MC4 receptor at 100 uM to 5 mM
Sequence of Melanocortin receptor 4 (Mus musculus) (P56450 whole entry): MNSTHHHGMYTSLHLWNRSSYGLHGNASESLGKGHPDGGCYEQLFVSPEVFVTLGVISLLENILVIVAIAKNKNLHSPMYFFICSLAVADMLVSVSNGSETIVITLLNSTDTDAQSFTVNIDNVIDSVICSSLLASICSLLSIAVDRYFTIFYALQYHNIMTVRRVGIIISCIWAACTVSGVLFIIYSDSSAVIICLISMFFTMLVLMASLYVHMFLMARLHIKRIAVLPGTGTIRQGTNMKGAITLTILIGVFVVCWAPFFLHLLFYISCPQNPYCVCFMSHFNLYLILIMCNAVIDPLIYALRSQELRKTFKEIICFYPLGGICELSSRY

[9] = target: T1, Orexin receptor type 2 (Homo sapiens) (UniProt O43614); assay: Agonist activity at human orexin 2 receptor at 100 uM to 5 mM
T1 sequence (whole entry): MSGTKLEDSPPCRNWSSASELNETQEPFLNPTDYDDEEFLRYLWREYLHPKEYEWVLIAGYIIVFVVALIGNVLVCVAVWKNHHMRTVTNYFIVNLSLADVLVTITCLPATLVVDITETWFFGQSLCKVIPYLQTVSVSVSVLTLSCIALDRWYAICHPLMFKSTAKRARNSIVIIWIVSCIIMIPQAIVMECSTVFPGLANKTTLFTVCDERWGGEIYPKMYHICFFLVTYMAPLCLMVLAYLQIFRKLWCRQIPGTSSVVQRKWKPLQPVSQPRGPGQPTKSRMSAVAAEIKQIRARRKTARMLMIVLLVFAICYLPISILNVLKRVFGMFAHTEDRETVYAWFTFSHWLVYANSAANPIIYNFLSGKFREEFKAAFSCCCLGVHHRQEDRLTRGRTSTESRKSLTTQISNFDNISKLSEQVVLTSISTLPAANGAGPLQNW

[10] = target: Melanin-concentrating hormone receptor 1 (Homo sapiens) (UniProt Q99705); assay: Agonist activity at human MCH1 receptor at 100 uM to 5 mM
Sequence of Melanin-concentrating hormone receptor 1 (Homo sapiens) (Q99705 whole entry): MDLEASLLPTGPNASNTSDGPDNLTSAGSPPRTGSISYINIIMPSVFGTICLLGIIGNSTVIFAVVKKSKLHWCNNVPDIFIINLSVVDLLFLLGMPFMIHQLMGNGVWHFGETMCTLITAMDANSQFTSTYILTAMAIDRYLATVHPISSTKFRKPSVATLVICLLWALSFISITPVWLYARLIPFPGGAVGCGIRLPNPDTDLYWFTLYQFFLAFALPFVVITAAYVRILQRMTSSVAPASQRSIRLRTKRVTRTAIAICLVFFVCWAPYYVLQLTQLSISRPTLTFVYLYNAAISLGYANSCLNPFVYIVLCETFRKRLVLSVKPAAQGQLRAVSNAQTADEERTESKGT

[11] = target: T2, Muscarinic acetylcholine receptor M1 (Homo sapiens) (UniProt P11229); assay: Agonist activity at human M1 receptor at 100 uM to 5 mM
T2 sequence (whole entry): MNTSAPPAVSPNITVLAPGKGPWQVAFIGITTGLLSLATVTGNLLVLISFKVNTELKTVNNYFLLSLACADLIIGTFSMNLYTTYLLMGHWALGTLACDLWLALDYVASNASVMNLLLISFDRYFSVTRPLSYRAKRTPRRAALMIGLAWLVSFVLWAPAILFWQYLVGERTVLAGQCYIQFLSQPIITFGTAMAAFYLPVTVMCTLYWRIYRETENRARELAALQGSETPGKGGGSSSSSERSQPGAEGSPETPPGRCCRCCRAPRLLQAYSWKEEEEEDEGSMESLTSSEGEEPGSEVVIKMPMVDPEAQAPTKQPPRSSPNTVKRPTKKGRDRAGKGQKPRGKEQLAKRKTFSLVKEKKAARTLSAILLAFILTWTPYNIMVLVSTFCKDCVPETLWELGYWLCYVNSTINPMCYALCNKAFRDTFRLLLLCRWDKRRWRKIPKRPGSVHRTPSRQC

[12] = target: D(1A) dopamine receptor (Homo sapiens) (UniProt P21728); assay: Agonist activity at human D1 receptor at 100 uM to 5 mM
Sequence of D(1A) dopamine receptor (Homo sapiens) (P21728 whole entry): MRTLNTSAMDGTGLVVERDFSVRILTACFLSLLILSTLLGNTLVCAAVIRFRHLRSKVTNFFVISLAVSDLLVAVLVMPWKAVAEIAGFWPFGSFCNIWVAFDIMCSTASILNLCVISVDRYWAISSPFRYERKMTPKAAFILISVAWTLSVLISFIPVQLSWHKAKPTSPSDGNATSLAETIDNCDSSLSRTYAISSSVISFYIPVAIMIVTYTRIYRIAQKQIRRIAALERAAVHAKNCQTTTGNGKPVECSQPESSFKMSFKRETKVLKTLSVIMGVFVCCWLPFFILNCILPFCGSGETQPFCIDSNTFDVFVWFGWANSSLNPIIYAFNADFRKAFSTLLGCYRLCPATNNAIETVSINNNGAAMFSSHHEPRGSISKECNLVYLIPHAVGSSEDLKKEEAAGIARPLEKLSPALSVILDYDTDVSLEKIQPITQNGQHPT

[13] = target: Adenosine receptor A2a (Homo sapiens) (UniProt P29274); assay: Agonist activity at human A2a receptor at 100 uM to 5 mM
Sequence of Adenosine receptor A2a (Homo sapiens) (P29274 whole entry): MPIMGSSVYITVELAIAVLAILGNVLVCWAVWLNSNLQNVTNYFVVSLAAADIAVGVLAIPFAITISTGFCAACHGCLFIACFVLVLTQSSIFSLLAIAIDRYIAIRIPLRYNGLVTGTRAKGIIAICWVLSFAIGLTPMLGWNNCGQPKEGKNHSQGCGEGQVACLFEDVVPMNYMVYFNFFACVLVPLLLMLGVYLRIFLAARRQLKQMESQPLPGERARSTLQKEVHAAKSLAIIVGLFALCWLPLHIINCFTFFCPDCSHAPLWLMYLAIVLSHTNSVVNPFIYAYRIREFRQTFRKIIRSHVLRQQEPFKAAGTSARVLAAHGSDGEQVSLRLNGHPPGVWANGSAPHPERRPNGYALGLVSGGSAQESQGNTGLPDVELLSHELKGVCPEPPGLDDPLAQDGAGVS

[14] = target: T3, C5a anaphylatoxin chemotactic receptor 1 (Homo sapiens) (UniProt P21730); assay: Agonist activity at human C5a receptor at 100 uM to 5 mM
T3 sequence (whole entry): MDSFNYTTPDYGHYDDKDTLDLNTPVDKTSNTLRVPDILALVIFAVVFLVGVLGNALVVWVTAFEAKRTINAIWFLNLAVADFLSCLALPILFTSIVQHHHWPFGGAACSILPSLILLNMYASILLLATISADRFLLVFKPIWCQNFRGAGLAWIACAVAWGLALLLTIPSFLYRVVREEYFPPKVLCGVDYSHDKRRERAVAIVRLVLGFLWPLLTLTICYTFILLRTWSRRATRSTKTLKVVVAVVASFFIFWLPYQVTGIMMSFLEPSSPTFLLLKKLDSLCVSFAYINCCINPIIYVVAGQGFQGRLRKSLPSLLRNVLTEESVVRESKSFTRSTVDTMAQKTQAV

[15] = target: Glucagon receptor (Homo sapiens) (UniProt P47871); assay: Agonist activity at human Glu receptor at 100 uM to 5 mM
Sequence of Glucagon receptor (Homo sapiens) (P47871 whole entry): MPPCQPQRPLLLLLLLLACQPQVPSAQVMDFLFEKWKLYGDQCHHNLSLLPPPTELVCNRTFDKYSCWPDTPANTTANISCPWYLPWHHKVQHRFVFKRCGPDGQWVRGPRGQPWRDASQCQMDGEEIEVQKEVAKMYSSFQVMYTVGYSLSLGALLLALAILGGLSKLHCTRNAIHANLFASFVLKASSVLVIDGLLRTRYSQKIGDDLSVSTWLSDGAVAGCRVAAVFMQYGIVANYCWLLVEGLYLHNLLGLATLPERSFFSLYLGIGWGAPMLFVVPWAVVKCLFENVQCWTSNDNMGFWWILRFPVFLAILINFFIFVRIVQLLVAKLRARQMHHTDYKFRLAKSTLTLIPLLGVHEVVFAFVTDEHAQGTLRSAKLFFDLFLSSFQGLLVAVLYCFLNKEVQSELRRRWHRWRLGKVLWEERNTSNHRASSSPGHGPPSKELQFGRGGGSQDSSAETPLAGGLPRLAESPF

Row | EC50 (Neuromedin-U receptor 2) | Activity [1] | Activity [2] | Activity [3] | Activity [4] | Activity [5] | Activity [6] | Activity [7] | Activity [8] | Activity [9] | Activity [10] | Activity [11] | Activity [12] | Activity [13] | Activity [15] | SMILES | Activity [14]
1 | Not Active | inactive | inactive | inactive | inactive | inactive | inactive | inactive | inactive | inactive | inactive | inactive | inactive | inactive | inactive | O=c1cc(-c2ccc(Cl)cc2Cl)oc2ccccc12 | inactive
2 | Not Active | inactive | inactive | inactive | inactive | inactive | inactive | inactive | inactive | inactive | inactive | inactive | inactive | inactive | inactive | CCOC(=O)COc1c(-c2cc(Br)ccc2F)oc2ccccc2c1=O | inactive
3 | Not Active | inactive | inactive | inactive | inactive | inactive | inactive | inactive | inactive | inactive | inactive | inactive | inactive | inactive | inactive | Clc1ccc(C2C=Cc3ccccc3O2)c(Cl)c1 (racemic) | inactive
4 | Not Active | inactive | inactive | inactive | inactive | inactive | inactive | inactive | inactive | inactive | inactive | inactive | inactive | inactive | inactive | O=c1cc(-c2ccccc2F)oc2ccccc12 | inactive
5 | Not Active | inactive | inactive | inactive | inactive | inactive | inactive | inactive | inactive | inactive | inactive | inactive | inactive | inactive | inactive | CN(C)c1ccc(C2C=Cc3ccccc3O2)cc1 (racemic) | inactive
6 | Not Active | inactive | inactive | inactive | inactive | inactive | inactive | inactive | inactive | inactive | inactive | inactive | inactive | inactive | inactive | O=c1c(O)c(-c2c(F)cccc2Cl)oc2ccccc12 | inactive
7 | Not Active | inactive | inactive | inactive | inactive | inactive | inactive | inactive | inactive | inactive | inactive | inactive | inactive | inactive | inactive | Fc1ccccc1C1C=Cc2ccccc2O1 (racemic) | inactive
8 | Not Active | inactive | inactive | inactive | inactive | inactive | inactive | inactive | inactive | inactive | inactive | inactive | inactive | inactive | inactive | O=c1c(O)c(-c2ccc(Cl)cc2Cl)oc2ccccc12 | inactive
